Shown are actives, neighbours in structure and some others; about 5.9% of the full set was active somewhere.
T cruzi growth-1 = T. cruzi intracellular proliferation inhibitors, primary screen, cell-based, beta-gal Tulahuen parasites, NIH3T3 host, luminescence | hit rate 5.9% among 77,000 | AID 624255, 2012 | T. cruzi beta-gal in NIH3T3, GalScreen luminescence, 90 h | inhibition, % at 8.34 µM;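 active = mean inhibition above about 93%, with at least 55% of replicates each passing it, limit read from the data, passing the limit was not always enough; inconclusive = only one of those two conditions holds; inactive = neither condition holds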
IDH1 mut inh = inhibitors of IDH1 R132H reductase, primary screen, biochemical, plate reader, single point; Isocitrate dehydrogenase [NADP] cytoplasmic (Homo sapiens), O75874; diaphorase/resazurin fluorescence, 60 min; inhibition, % at 10 µM; hit rate 0.18% among 70,000; AID 624101, 2012; in the data active = inhibition above about 34%; inconclusive = no clear call, values can overlap the other calls; inactive = below about 11%
Target sequence (O75874 whole entry R132H): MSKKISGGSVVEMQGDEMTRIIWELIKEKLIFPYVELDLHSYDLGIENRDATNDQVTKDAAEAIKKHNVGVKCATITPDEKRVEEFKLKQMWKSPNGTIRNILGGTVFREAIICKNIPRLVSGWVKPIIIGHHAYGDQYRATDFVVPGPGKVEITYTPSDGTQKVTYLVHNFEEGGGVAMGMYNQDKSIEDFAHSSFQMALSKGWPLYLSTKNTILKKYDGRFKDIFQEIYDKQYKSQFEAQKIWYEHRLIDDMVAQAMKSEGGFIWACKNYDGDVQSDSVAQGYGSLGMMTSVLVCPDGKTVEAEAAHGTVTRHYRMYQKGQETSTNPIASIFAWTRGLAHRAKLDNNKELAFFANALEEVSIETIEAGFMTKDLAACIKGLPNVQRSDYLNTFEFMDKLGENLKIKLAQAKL
GASC1 inh = inhibitors of GASC-1 (KDM4C) histone demethylase, primary screen, biochemical, single concentration HTS; GST-KDM4C 2-372, H3K9me3 peptide, LANCE TR-FRET; inhibition, % at 12.5 µM; hit rate 0.15% among 96,000; AID 720574, 2013;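 active = mean replicate inhibition above about 25%, with at least 55% of replicates also reaching it, limit read from the data, passing the limit was not always enough; inconclusive = only one of those two conditions met; inactive = neither condition met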
Target sequence (Q9H3R0 2-372 limits assumed): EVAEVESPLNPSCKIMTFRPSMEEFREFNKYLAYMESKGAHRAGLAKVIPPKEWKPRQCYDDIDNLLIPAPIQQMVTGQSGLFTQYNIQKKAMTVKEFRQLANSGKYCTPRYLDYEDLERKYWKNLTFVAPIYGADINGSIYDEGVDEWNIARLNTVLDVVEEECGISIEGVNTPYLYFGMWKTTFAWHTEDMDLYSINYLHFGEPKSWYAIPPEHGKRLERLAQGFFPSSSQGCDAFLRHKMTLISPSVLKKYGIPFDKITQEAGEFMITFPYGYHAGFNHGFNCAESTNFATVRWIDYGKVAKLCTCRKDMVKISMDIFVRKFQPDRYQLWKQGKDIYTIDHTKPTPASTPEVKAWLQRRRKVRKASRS
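System: N-terminal GST-fused human GASC-1 (KDM4C) fragment, residues 2-372; amount: enzyme final amount 10 nM; incubation: reaction 30 min RT, detection step 1 h RT; medium: HEPES buffer, pH 7.5, plus ascorbate; technique: LANCE TR-FRET, Eu antibody, ULight-streptavidin, EDTA, ex 340 nm, em 618/671 nm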
Pf Dd2 inh = P. falciparum Dd2 growth inhibitors, primary screen, SYBR Green fluorescence, single dose replicates; 72 h; stronger effect = lower value; activity change, % at 10 µM; hit rate 2.3% among 94,000; in the data active = activity change below about -80%; inconclusive = no clear call, values can overlap the other calls
T cruzi growth-2 = T. cruzi intracellular proliferation inhibitors, confirmation, cell-based, NIH3T3 host, beta-gal parasite, luminescence, cherry-pick; AID 651739, 2012; shares compounds with T cruzi growth-1; hit rate 72% among 5,600; T. cruzi beta-gal in NIH3T3, GalScreen luminescence, 90 h; inhibition, % at 8.35 µM;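 active = mean replicate inhibition above about 95% and at least 55% of replicates individually reaching it, limit read from the data; inconclusive = only one of the two criteria is met; inactive = neither criterion is met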
T cruzi growth-3 = inhibitors of intracellular T. cruzi replication, confirmation, NIH3T3 host cells, beta-gal parasites, cherry-pick, set 2; hit rate 21% among 5,600; inhibition, % at 2.09 µM; shares compounds with T cruzi growth-1; T. cruzi beta-gal in NIH3T3, GalScreen luminescence, 90 h;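 active = mean inhibition above about 95%, with at least 55% of replicates also reaching it, limit read from the data; inconclusive = meets just one of the two conditions; inactive = meets neither condition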
3T3 cytotox = cytotoxicity in mouse NIH/3T3 fibroblasts, confirmation, cytotoxicity control for T. cruzi proliferation inhibitor project, cell-based, cherry-pick, single point | AID 651742, 2012 | hit rate 14% among 5,600 | NIH/3T3 viability, CellTiter-Glo ATP luminescence, 90 h | shares compounds with T cruzi growth-1 | cytotoxicity (signal decrease), % at 8.35 µM;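 active = mean signal decrease across replicates above about 35% based on untreated-well scatter, with enough replicates individually passing, limit read from the data; inconclusive = no rule stated though some were filed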
3T3 cytotox 2 = NIH/3T3 fibroblast cytotoxicity, confirmation, cytotoxicity control, cell-based, cherry-pick, single point, set 2 | hit rate 56% among 5,600 | shares compounds with T cruzi growth-1 | AID 651744, 2012 | inhibition, % at 24.9 µM | NIH/3T3 viability, CellTiter-Glo ATP luminescence, 90 h;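 active = mean loss of cell viability signal at or above a set limit, and enough replicates individually reaching it; inconclusive = meets only the mean limit or only the replicate share; inactive = meets neither condition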
Of the large screens only hits and unclear results are named; the others gave an inactive call (follow-up assays come after a bar, where shown).

COc1cccc(S(=O)(=O)N2CCCCN3[C@@H](CO)[C@@H](c4ccc(C#CC5CC5)cc4)[C@@H]3C2)c1	none (no result: IDH1 mut inh)
CNC[C@H]1Oc2cc(C#Cc3cccc(F)c3)ccc2S(=O)(=O)N([C@H](C)CO)C[C@@H]1C	T cruzi growth-1 inconclusive | T cruzi growth-2 104.5 | T cruzi growth-3 inactive | 3T3 cytotox inactive | 3T3 cytotox 2 105.1
O=C(C[C@H]1C[C@H]2c3cc(NC(=O)Nc4ccc(C(F)(F)F)cc4)ccc3O[C@H]2[C@@H](CO)O1)NCc1ccc(Cl)cc1	none
Cc1noc(C)c1S(=O)(=O)N(C)C[C@H]1OCCCC[C@@H](C)Oc2ccc(NC(=O)Nc3ccc4c(c3)OCO4)cc2C(=O)N([C@H](C)CO)C[C@@H]1C	T cruzi growth-1 103 | T cruzi growth-2 inconclusive | T cruzi growth-3 inactive | 3T3 cytotox inactive | 3T3 cytotox 2 45
CO[C@H]1CN(C)C(=O)c2cc(NC(=O)CC(F)(F)F)ccc2OC[C@H](C)N(C(=O)C2CC2)C[C@H]1C	none (no result: T cruzi growth-1, IDH1 mut inh)
O=S(=O)(c1ccccc1)N1CCCCN2[C@H](CO)[C@@H](c3ccc(C#Cc4ccccc4)cc3)[C@H]2C1	T cruzi growth-1 103 (no result: IDH1 mut inh) | T cruzi growth-2 107 | T cruzi growth-3 103 | 3T3 cytotox 57 | 3T3 cytotox 2 92
O=C(C[C@@H]1C=C[C@H](NC(=O)Nc2ccc3c(c2)OCO3)[C@@H](CO)O1)NCCCN1CCOCC1	none (no result: T cruzi growth-1)
O=C(O)[C@H]1[C@H](CO)[C@H]2Cn3c(ccc(/C=C/c4ccccc4)c3=O)[C@H]2N1Cc1ccc2c(c1)OCO2	T cruzi growth-1 127 (no result: IDH1 mut inh, Pf Dd2 inh) | T cruzi growth-2 inactive | T cruzi growth-3 inactive | 3T3 cytotox inactive | 3T3 cytotox 2 63
CC(=O)NC[C@@H]1[C@@H](c2ccc(-c3ccccc3)cc2)[C@H](CO)N1C(=O)C1CC1	T cruzi growth-1 99 (no result: IDH1 mut inh) | T cruzi growth-2 inactive | T cruzi growth-3 inactive | 3T3 cytotox inactive | 3T3 cytotox 2 inactive
O=C(Nc1ccccc1)N1CCCCN2[C@H](C1)[C@H](c1ccc(-c3ccccc3F)cc1)[C@@H]2CO	T cruzi growth-1 112.8 (no result: IDH1 mut inh) | T cruzi growth-2 108.1 | T cruzi growth-3 inactive | 3T3 cytotox inactive | 3T3 cytotox 2 inconclusive
COc1ccc(C#Cc2ccc3c(c2)[C@H]2[C@H](CCN2C(=O)CC2CC2)[C@H](CO)N3)cc1	T cruzi growth-1 inconclusive (no result: IDH1 mut inh) | T cruzi growth-2 98 | T cruzi growth-3 inactive | 3T3 cytotox inactive | 3T3 cytotox 2 inactive
CNC[C@H]1Oc2ccc(NC(=O)c3ccncc3)cc2CC(=O)N([C@@H](C)CO)C[C@H]1C	none
N#C[C@H]1[C@@H](c2ccc(C3=CCCCC3)cc2)[C@H](CO)N1C(=O)NC1CCCC1	none (no result: T cruzi growth-1, IDH1 mut inh)
Cc1ccc(S(=O)(=O)N(C)C[C@H]2OCCCC[C@@H](C)Oc3ccc(NC(=O)c4ccccc4)cc3C(=O)N([C@@H](C)CO)C[C@@H]2C)cc1	Pf Dd2 inh inconclusive (no result: IDH1 mut inh)
CN(C)CCCNC(=O)C[C@@H]1CC[C@H]2[C@@H](COC[C@@H](O)CN2CC2CCCC2)O1	none (no result: IDH1 mut inh, Pf Dd2 inh)
Cc1ccc(S(=O)(=O)N(C)C[C@H]2OCCCC[C@H](C)Oc3ccc(NC(=O)Nc4ccc(F)cc4)cc3C(=O)N([C@H](C)CO)C[C@H]2C)cc1	Pf Dd2 inh inconclusive (no result: T cruzi growth-1)
COCC(=O)Nc1ccc2c(c1)[C@H]1C[C@H](CC(=O)NCc3ccccn3)O[C@@H](CO)[C@H]1O2	none
CCCNC(=O)N1[C@H](CO)[C@@H](c2ccc(-c3cccc(OC)c3)cc2)[C@@H]1C#N	none (no result: IDH1 mut inh)
O=S(=O)(c1ccccc1)N1CCCCN2[C@H](C1)[C@H](c1ccc(C#Cc3cccnc3)cc1)[C@@H]2CO	T cruzi growth-1 114 (no result: IDH1 mut inh) | T cruzi growth-2 105 | T cruzi growth-3 inactive | 3T3 cytotox inactive | 3T3 cytotox 2 49
CC(C)NC(=O)N1[C@H](CO)[C@H](c2ccc(C#CC3CC3)cc2)[C@@H]1C#N	none (no result: IDH1 mut inh)
CO[C@H]1CN(C)C(=O)c2cc(NS(=O)(=O)c3cccc(F)c3)ccc2OC[C@@H](C)N(Cc2cc(F)ccc2F)C[C@H]1C	T cruzi growth-1 inconclusive | T cruzi growth-2 111 | T cruzi growth-3 inactive | 3T3 cytotox inactive | 3T3 cytotox 2 52
C[C@H]1CCCCO[C@H](CN(C)C(=O)Nc2ccc(F)cc2)[C@@H](C)CN([C@@H](C)CO)C(=O)c2cc(NC(=O)c3ccccc3)ccc2O1	T cruzi growth-1 98.7 | T cruzi growth-2 inactive | T cruzi growth-3 inactive | 3T3 cytotox inactive | 3T3 cytotox 2 inconclusive
N#C[C@@H]1[C@H](c2ccc(C#Cc3ccc(F)cc3)cc2)[C@@H](CO)N1C(=O)C1CC1	T cruzi growth-1 103 (no result: IDH1 mut inh) | T cruzi growth-2 105 | T cruzi growth-3 108 | 3T3 cytotox inactive | 3T3 cytotox 2 98
C[C@@H]1CN([C@H](C)CO)C(=O)c2cc(NC(=O)c3ccccc3)ccc2O[C@@H](C)CCCCO[C@@H]1CN(C)CC1CCCCC1	none
Cc1ccc(S(=O)(=O)Nc2ccc3c(c2)C(=O)N([C@@H](C)CO)C[C@H](C)[C@H](CN(C)S(=O)(=O)c2ccc(F)cc2)OCCCC[C@H](C)O3)cc1	T cruzi growth-1 116 (no result: IDH1 mut inh) | T cruzi growth-2 104 | T cruzi growth-3 inactive | 3T3 cytotox inactive | 3T3 cytotox 2 inactive
COc1ccc(-c2ccc([C@H]3[C@@H](CO)N4CCCCN(S(=O)(=O)c5cccs5)C[C@H]34)cc2)cc1	T cruzi growth-1 104.6 (no result: IDH1 mut inh) | T cruzi growth-2 105.7 | T cruzi growth-3 inactive | 3T3 cytotox inactive | 3T3 cytotox 2 104.8
C[C@H]1CN([C@@H](C)CO)C(=O)c2cc(NC(=O)Cc3ccccc3)ccc2O[C@H]1CN(C)Cc1ccc(C(F)(F)F)cc1	none
O=C(Cc1ccccn1)NCC[C@H]1CC[C@@H](NS(=O)(=O)c2ccc(Cl)cc2)[C@H](CO)O1	none

Screening data (PubChem)
